RGS4 block – inhibitors of human RGS4; HEK293 M3R/RGS4 inducible, Fluo-4 calcium flux; hits give high values; triggered by carbachol at its EC20; B-score at 10 µM; hit rate 0.45% among 310,000;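 active = B-score, a plate-corrected calcium signal, over three deviations above library mean, with baseline fluorescence within five deviations of library mean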;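 note: RGS4 expression induced by doxycycline in cells with stable M3 receptor; B-score is computed from the integrated fluorescence ratio over baseline after carbachol; higher B-score means a larger calcium signal and so more RGS4 inhibition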
Target sequence (P49798 whole entry, looked up): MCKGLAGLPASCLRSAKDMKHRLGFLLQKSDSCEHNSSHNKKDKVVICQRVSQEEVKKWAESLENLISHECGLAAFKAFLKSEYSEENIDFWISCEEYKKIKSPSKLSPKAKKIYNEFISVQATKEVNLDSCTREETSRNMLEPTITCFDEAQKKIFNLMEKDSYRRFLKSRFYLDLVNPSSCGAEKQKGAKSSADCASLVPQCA
MrgX1 allo act – human MrgX1 positive allosteric modulation, primary screen; Q96LB2; MrgX1-HEK293, Fluo-4 calcium flux, FDSS; hits give high values; B-score at 10 µM; hit rate 0.63% among 310,000; AID 588675;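 active = plate-corrected calcium response at least 3 library SD above typical, normal starting fluorescence, not activating the receptor alone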;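 note: compound read alongside a low EC10 to EC30 dose of BAM8-22 agonist; peak minus trough fluorescence over baseline measured at the second addition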
Target sequence (Q96LB2 whole entry, looked up): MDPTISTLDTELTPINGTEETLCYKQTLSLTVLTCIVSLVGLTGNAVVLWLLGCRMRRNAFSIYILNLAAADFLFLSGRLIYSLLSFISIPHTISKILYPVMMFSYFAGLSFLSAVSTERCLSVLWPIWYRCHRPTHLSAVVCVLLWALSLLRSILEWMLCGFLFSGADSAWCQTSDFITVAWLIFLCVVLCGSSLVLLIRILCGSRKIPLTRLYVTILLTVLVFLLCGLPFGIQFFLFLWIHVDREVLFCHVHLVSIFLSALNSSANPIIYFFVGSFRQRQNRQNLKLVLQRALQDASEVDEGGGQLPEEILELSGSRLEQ
MrgX1 antagonist – human MrgX1 receptor antagonism, primary screen | B-score at 10 µM | AID 588676 | hit rate 1.3% among 310,000 | MRGX1-HEK293 calcium flux, Fluo-4, BAM8-22 antagonism; hits give low values | Q96LB2;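 active = calcium-response B-score plate-corrected more than 3 library SD below zero, starting fluorescence within 5 deviations, no agonist response on first addition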;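 note: peak minus trough fluorescence over baseline after final BAM8-22 challenge near maximal dose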
MrgX1 agonist – human MrgX1 receptor agonism, primary screen; Q96LB2; B-score at 10 µM; hit rate 0.44% among 310,000; MrgX1-HEK293 cells, Fluo-4 calcium fluorescence, agonist mode; hits give high values;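 active = calcium response B-score plate-corrected fluorescence ratio at least 3 library SD, with starting fluorescence B-score inside 5 SD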
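System: HEK293 cells stably expressing human MrgX1 receptor; Dosing: test compound in the initial addition of three; Schedule: overnight plating, then 30 min 37 °C plus 30 min room-temperature dye loading; Detection: kinetic calcium dye fluorescence, Fluo-4 NW; Controls: per-plate positive and negative controls for Z′ factor.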
RGS4 pot – potentiators or activators of RGS4; HEK293 M3R/inducible RGS4, carbachol calcium flux Fluo4; hits give low values; B-score at 10 µM; hit rate 0.92% among 310,000; AID 463111;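 active = B-score of the integrated calcium signal more than 4 SD below the library mean, with starting fluorescence not abnormally high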;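 note: negative B-score means reduced calcium response which marks RGS4 activation or potentiation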
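Assay system: Inducible-RGS4 HEK293 cells carrying M3 receptor | Schedule: Compound preincubation 20 min at room temperature before agonist | Signal: Kinetic calcium fluorescence imaging with Fluo4-AM dye, 2 µM | Read-out basis: B score from integrated fluorescence ratio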
MrgX1 allo conf – reconfirmed allosteric activator of human MrgX1 receptor; MrgX1-HEK293, Fluo-4 calcium fluorescence, FDSS; activation (ratio percentage), % at 10 µM; shares compounds with MrgX1 allo act; hit rate 13% among 1,200;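 active = ratio at least 3 SD above the weak peptide control, stable starting fluorescence, no direct agonism earlier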;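 note: compound followed by low BAM8-22 agonist challenge near EC20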
HEK293 Ca flux – counter-screen for MrgX1 antagonists: effect in parental HEK293 cells. Fluo-4 calcium fluorescence, FDSS. hit rate 2% among 4,000. shares compounds with MrgX1 antagonist. fluorescence ratio F(max-min)/F0 at 10 µM;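 active = duplicate-averaged calcium fluorescence ratio at least three times the standard deviation of buffer wells, a nonspecific response in parental cells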
HEK293 Ca counter – MrgX1 allosteric activator counter-screen hit in parental HEK293 cells | shares compounds with MrgX1 antagonist | fluorescence ratio F(max-min)/F0 at 10 µM | AID 624114 | hit rate 0.4% among 4,000 | parental HEK293 calcium flux, Fluo-4 fluorescence ratio; hits give high values;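 active = calcium fluorescence ratio, averaged over duplicates, at least 3 SD of the buffer-well ratio, meaning a nonspecific response in receptor-free cells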;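 note: untransfected parental HEK293 lacking MrgX1 used as counterscreen for MrgX1 allosteric activators; fluorescence change taken during the second addition on a kinetic imager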
HEK293 Ca cntr2 – counter-screen for MrgX1 activators: effect in parental HEK293 cells; shares compounds with MrgX1 antagonist; Fluo-4 calcium fluorescence (FDSS); hits give high values; fluorescence ratio F(max-min)/F0 at 10 µM; hit rate 8.7% among 4,000;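 active = calcium fluorescence ratio at least three times the spread of buffer wells, meaning a non-specific response in parental cells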
* hit, by the source's call; i = inactive; / = no result given. Compounds with a hit are over-represented: about 3.5% of the library has one in this group of screens.

SMILES	RGS4 block	MrgX1 allo act	MrgX1 antagonist	MrgX1 agonist	RGS4 pot	MrgX1 allo conf	HEK293 Ca flux	HEK293 Ca counter	HEK293 Ca cntr2
O=[N+]([O-])c1ccc(-c2ccc(/C=N/Nc3nc(N4CCCCC4)nc(N4CCCCC4)n3)o2)cc1	i	/	/	/	i	/	/	/	/
CCCN(CCC)CCNC(=O)C1CCN(S(=O)(=O)c2cccc3nsnc23)CC1	i	i	i	i	i	/	/	/	/
Cn1ccnc1SCC(=O)c1ccc2ccccc2c1	i	i	i	i	i	/	/	/	/
CN1CCC(=C2c3ccccc3C=Cc3ccccc32)CC1	i	i	i	i	i	/	/	/	/
COc1ccccc1CCNC(=O)CCn1c(=O)c2cccn2c2ccc(F)cc21	i	i	i	i	i	/	/	/	/
Cc1nc2nc(-c3ccco3)[nH]n2c(=O)c1Cc1ccccc1	i	i	i	i	i	/	/	/	/
O=C(CSc1nnnn1C1CCCC1)Nc1ccccc1N1CCOCC1	i	7.9*	i	i	i	i	i	i	i
C/C(=C\C(=O)C(F)(F)F)Nc1cc(C)cc(C)c1	i	i	i	i	i	/	/	/	/
O=C1N/C(=C/c2cccs2)C(=O)N1Cc1ccccc1F	i	i	i	i	i	/	/	/	/
O=C1CCC/C(=N\NC(=O)c2ccc(COc3cccc4cccnc34)cc2)C1	i	i	i	i	i	/	/	/	/
O=C(NCCC(=O)N1CCc2ccccc21)c1ccccc1Cl	i	i	i	i	i	/	/	/	/
COc1ccc(S(=O)(=O)N2CCC(C(=O)NCC3CC3)CC2)cc1	i	13*	i	i	i	i	i	i	i
c1ccc(-c2noc(-c3cccc4ccccc34)n2)nc1	i	8.4*	i	i	i	i	0.53*	i	i
CC1CCCC(C)N1C(=O)c1cc(-c2ccc(Cl)c(Cl)c2)on1 (stereo unspecified)	i	7.8*	i	i	i	i	i	i	i
CS(=O)(=O)c1ccc2nc(NC(=O)c3ccco3)sc2c1	i	9*	i	i	i	i	i	i	i
CC1(C)Cc2c(C#N)c(NCc3ccco3)nc(-c3ccco3)c2CO1	i	i	i	i	i	/	/	/	/
O=C(NCC1COCCO1)c1ccc2nc(Cc3cccc(Cl)c3)oc2c1 (stereo unspecified)	i	i	i	i	i	/	/	/	/
Cc1c(CC(=O)O)c(=O)oc2c(C)c(OCc3c(F)cccc3Cl)ccc12	i	13*	i	i	i	i	i	i	i
COc1ccc(OC)c(-c2csc(NC(=O)Cc3cccs3)n2)c1	i	7.2*	i	i	i	i	i	i	i
CCOC(=O)C1=C(COC(=O)c2cc(Br)c(Br)s2)NC(=O)NC1C (stereo unspecified)	i	9.8*	i	i	i	i	i	i	i
N=C1/C(=C/c2ccc(OCc3ccccc3F)cc2)C(=O)N=C2SC(CC(=O)N3CCOCC3)=NN12	i	35*	i	i	i	21%*	i	i	i
CCN1CCN(CC(=O)c2ccc(OC)cc2)CC1	i	i	i	i	i	/	/	/	/
CN(C)CCN(Cc1ccccc1)S(=O)(=O)c1ccc(-c2ccc(=O)[nH]n2)s1	i	6.6*	i	i	i	i	i	i	i
O=C(CSc1nnc(CNC(=O)c2ccc(F)cc2)o1)NCc1ccccc1Cl	i	i	i	i	i	/	/	/	/
C/C(=C\C(=O)C(F)(F)F)Nc1ccc(C)cc1	i	7.7*	i	i	i	13%*	i	i	i
SMILES	RGS4 block	MrgX1 allo act	MrgX1 antagonist	MrgX1 agonist	RGS4 pot	MrgX1 allo conf	HEK293 Ca flux	HEK293 Ca counter	HEK293 Ca cntr2
CC(=O)OCC1(C)CN(c2ccccc2)NC1=O (stereo unspecified)	i	i	i	i	i	/	/	/	/
COc1cc(OC)c(C2SCCCS2)cc1OC	i	13*	i	i	i	6.3%*	i	i	i
COc1cccc(CNc2cnc3ccccc3c2)c1O	i	7.1*	i	i	i	i	i	i	i
COc1ccc(CCNC(=O)CCc2ccccc2)cc1OC	i	7.5*	i	i	i	i	i	i	i
Cc1cccc(OCC(=O)Nc2cc(S(=O)(=O)N3CCCCC3)ccc2N2CCN(C)CC2)c1	i	16*	i	i	i	i	i	i	i
Cn1cccc1-c1nc2ccc(NC(=O)c3ccccc3)cc2[nH]1	i	7.2*	i	i	i	39%*	i	i	i
S=c1nc[nH]c2c1sc1nc(N3CCOCC3)c3c(c12)CCCC3	i	7.4*	i	i	i	i	i	i	i
COc1cnc(SC)nc1Nc1ccc(C#N)cc1	i	i	i	i	i	/	/	/	/
COc1ccc(CCNS(=O)(=O)c2ccc3c(c2)NC(=O)CO3)cc1OC	i	33*	i	i	i	i	i	i	i
O=C(Nc1ccc(N2CCOCC2)cc1)C1(c2ccc(Cl)cc2)CCC1	i	i	i	i	i	/	/	/	/
COC(=O)c1ccc(NS(=O)(=O)c2ccc(Cl)cc2)o1	i	22*	i	i	i	12%*	i	i	i
COC(=O)c1cc(C(=O)OC)n(Cc2ccc(F)cc2)c1C	i	6.5*	i	i	i	i	i	i	i
CCCNC(=O)/C(=C/c1cn(S(=O)(=O)N(C)C)c2ccccc12)NC(=O)c1ccc(OC)cc1	i	36*	i	i	i	15%*	i	i	i
COc1ccc(N/C(C)=C/C(=S)Nc2ccccc2)cc1	i	27*	i	i	i	i	i	i	i
COC(=O)Cc1cc(=O)n(-c2nc3ccccc3[nH]2)[nH]1	i	15*	i	i	i	i	i	i	i
Cc1cc(OCC(=O)Nc2ccccc2N2CCCC2)ccc1C(C)C	i	22*	i	i	i	13%*	i	i	i
O=C(NNC(=S)Nc1ccc(Br)cc1Cl)c1ccncc1	i	i	i	i	i	/	/	/	/
